The results in this text go back to PMC7261596 (Journal of the American Chemical Society, 2019).

The target in assay [1] is T1, ULK4 (Homo sapiens, UniProt Q96C45). Put plainly: Mant-ADP FRET nucleotide binding / displacement assay. To be noted: competition with a fixed concentration of Mant-ADP.
The target in assay [2] is T1, ULK4. Put plainly: ADP-Biotin labelling assay detected by Western blot. The assay is classed as binding. The settings on record: single concentration 25 μM; ratio of Streptavidin signal to His signal. The procedure, abridged:
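ULK4 incubated with the nucleotide analog ADP-Biotin, which biotin-labels the kinase only when bound. Biotinylated protein detected by Western blot. Test compounds, hits confirmed from a Mant-ADP displacement screen and dose response, tested at 25 μM, with competing nucleotides also at 25 μM. Mutant ULK4 forms also assayed for ADP-Biotin binding.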

T1 sequence (Q96C45 4-280 limits assumed): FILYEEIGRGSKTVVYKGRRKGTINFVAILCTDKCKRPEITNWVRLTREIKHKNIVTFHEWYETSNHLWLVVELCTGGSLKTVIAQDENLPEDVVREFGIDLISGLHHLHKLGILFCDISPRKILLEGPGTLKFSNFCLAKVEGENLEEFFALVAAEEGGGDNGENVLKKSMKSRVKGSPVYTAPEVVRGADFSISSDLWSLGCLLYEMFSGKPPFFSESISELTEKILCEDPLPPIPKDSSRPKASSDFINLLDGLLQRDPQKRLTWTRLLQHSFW

Turning to `Nc1ncnc2c1ncn2[C@@H]1O[C@H](COP(=O)(O)OP(=O)(O)O)[C@@H](O)[C@H]1O` [ADP], the Ki in assay [1] (With Mg) amounted to 37 µM; in assay [1] (Without Mg), 6.05 µM.

On to `Nc1ncnc2c1ncn2[C@@H]1O[C@H](COP(=O)(O)OP(=O)(O)OP(=O)(O)O)[C@@H](O)[C@H]1O` [ATP], for which the results for the Ki in assay [1] (With Mg) and in assay [1] (Without Mg) were 4.67 µM and 0.306 µM, respectively.

Regarding `CNC(=O)c1nn(C)c2c1C(C)(C)Cc1cnc(Nc3ccc(N4CCN(C)CC4)cc3)nc1-2` [PHA-848125], the “inhibition of ADP-Biotin binding to ULK4 (relative potency)” value in assay [2] is on record as “most potent ULK4 binders”.

For the compound `COc1cc(Nc2ncc(F)c(Nc3ccc4c(n3)N(COP(=O)(O)O)C(=O)C(C)(C)O4)n2)cc(OC)c1OC` [R788], the “inhibition of ADP-Biotin binding to ULK4 (relative potency)” value in assay [2] is “most potent ULK4 binders”.

Usually Ki stands for the dissociation constant of the complex between target and ligand, obtained from inhibition or displacement. Low readings indicate tighter binding, high ones weaker binding.
